The test system of experiment [1] is Plasmodium falciparum. As to the kind of experiment: Antimalarial activity in Plasmodium falciparum 3D7 infected erythrocytes as [3H]hypoxanthine uptake. Format: functional. The following applies: 3D7, 72 h, read-out: ED50 (the source's name). A digest of the protocol: (§1)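 Parasites kept per Trager–Jensen in RPMI-1640 with 2 mM L-glutamine, 25 mM HEPES, 33 mM NaHCO3, gentamicin, 20% heat-inactivated human A+ plasma. Compound in DMSO added to culture at 0.5% parasitemia and hematocrit; 37 °C, 5% CO2/5% O2/90% N2, 48 h. [8-3H]hypoxanthine (0.3 µCi) added for a further 24 h, then harvested and scintillation-counted. Uninfected-RBC background subtracted; DMSO vehicle taken as 100% growth. ED50 by linear regression.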

The test system of experiment [2] is Plasmodium falciparum. As to the kind of experiment: Antimalarial activity in Plasmodium falciparum K1 infected erythrocytes by [3H]hypoxanthine uptake. Format: functional. The conditions noted are these: K1, 72 h, read-out: ED50 (the source's name). A digest of the protocol: as §1
Experiment [3] concerns Plasmodium falciparum. As to the kind of experiment: Inhibition of Plasmodium falciparum PFT at 50 nM.
The test system of experiment [4] is Plasmodium falciparum. The experiment can be described thus: Inhibition of Plasmodium falciparum PFT at 5 nM.
Experiment [5] can be described thus: Selectivity for Plasmodium falciparum PFT over rat PFT.
Experiment [6] is described as follows: Inhibition of rat PFT by scintillation proximity assay. For orientation: In a scintillation proximity assay essentially only radioactivity close to the scintillant gives light.
The nature of experiment [7]: Inhibition of Plasmodium falciparum PFT.

Turning to `Cn1cnc(S(=O)(=O)N(CCN(Cc2cncn2C)c2ccc(C#N)cc2)Cc2ccsc2)c1`, the EC50 in the experiment with Plasmodium falciparum [1] is 150 nM; with Plasmodium falciparum [2], 240 nM. Further, the inhibition with Plasmodium falciparum [3] was 100%; in the experiment with Plasmodium falciparum [4], 91%.
For the molecule `Cc1ccccc1CN(CC(C)(C)N(Cc1cncn1C)c1ccc(C#N)cc1)S(=O)(=O)c1cn(C)cn1`, the inhibition with Plasmodium falciparum [3] came out at 98%; in the experiment with Plasmodium falciparum [4], 91%.
For the molecule `Cc1ccccc1CN([C@@H]1CC[C@@H](N(Cc2cncn2C)c2ccc(C#N)cc2)C1)S(=O)(=O)c1cn(C)cn1` (racemic), the EC50 is 2400 nM in the experiment with Plasmodium falciparum [1] and 2200 nM with Plasmodium falciparum [2]. This molecule also came in with an inhibition in the experiment on Plasmodium falciparum [3] of 33%.
Take `Cn1cnc(S(=O)(=O)N(CC2CCN(C(=O)OC(C)(C)C)CC2)[C@H]2CC[C@@H](N(Cc3cncn3C)c3ccc(C#N)cc3)CC2)c1`: in the experiment on Plasmodium falciparum [2], the EC50 was 650 nM. This molecule also registered an inhibition in the experiment on Plasmodium falciparum [3] of 0%.
With `Cn1cnc(S(=O)(=O)N(Cc2ccccc2)[C@@H]2CC[C@@H](N(Cc3cncn3C)c3ccc(C#N)cc3)C2)c1` (racemic), the EC50 in the experiment with Plasmodium falciparum [1] came to 340 nM; with Plasmodium falciparum [2], 145 nM. The inhibition in the experiment on Plasmodium falciparum [3] stood at 93%; in the experiment on Plasmodium falciparum [4], 65%.
Taken in the same sequence, the figures for `Cc1ccccc1CN([C@@H]1CCC[C@@H]1N(Cc1cncn1C)c1ccc(C#N)cc1)S(=O)(=O)c1cn(C)cn1` (racemic) were 2800 nM, 2800 nM, 17% and 16%.
Regarding `Cn1cnc(S(=O)(=O)N(CC2CCN(C(=O)OC(C)(C)C)CC2)CC(C)(C)N(Cc2cncn2C)c2ccc(C#N)cc2)c1`, the Selectivity ratio in experiment [5] came out at 136. The molecule also had an inhibition in the experiment on Plasmodium falciparum [3] of 87%. For the same molecule, the half-inhibitory concentration (IC50) in experiment [6] turned out to be 150 nM; in experiment [7] it was 1.1 nM.
For the molecule `Cn1cnc(S(=O)(=O)N(CC2CCN(c3ncccn3)CC2)[C@H]2CC[C@@H](N(Cc3cncn3C)c3ccc(C#N)cc3)C2)c1` (racemic), the values for the EC50 in the experiment with Plasmodium falciparum [1] and in the experiment on Plasmodium falciparum [2] were 600 nM and 720 nM, respectively. The inhibition with Plasmodium falciparum [3] came out at 6%.
Consider `Cn1cnc(S(=O)(=O)N(CC2CCN(C(=O)OC(C)(C)C)CC2)[C@@H]2CCC[C@@H]2N(Cc2cncn2C)c2ccc(C#N)cc2)c1` (racemic), for which the Selectivity ratio in experiment [5] was over 2.9. In the experiment on Plasmodium falciparum [2], the EC50 is 1250 nM. Besides, the values for the inhibition in the experiment on Plasmodium falciparum [3] and with Plasmodium falciparum [4] were 2% and 3%, respectively. Further, the IC50 in experiment [6] is over 1000 nM; in experiment [7] it was 350 nM.
In the case of `Cn1cnc(S(=O)(=O)N(Cc2ccsc2)[C@H]2CCC[C@@H]2N(Cc2cncn2C)c2ccc(C#N)cc2)c1` (racemic), the EC50 with Plasmodium falciparum [1] and in the experiment with Plasmodium falciparum [2] was 2700 nM throughout. In addition, the inhibition in the experiment with Plasmodium falciparum [3] stood at 57%; in the experiment on Plasmodium falciparum [4], 11%.
As to `Cn1cnc(S(=O)(=O)N(Cc2ccccc2)[C@H]2CC[C@@H](N(Cc3cncn3C)c3ccc(C#N)cc3)CC2)c1`, the EC50 in the experiment with Plasmodium falciparum [2] amounted to 2750 nM. Besides, the inhibition with Plasmodium falciparum [3] came out at 23%.
Consider `Cn1cnc(S(=O)(=O)N(Cc2ccccc2)[C@@H]2CCC[C@@H]2N(Cc2cncn2C)c2ccc(C#N)cc2)c1` (racemic), for which the EC50 with Plasmodium falciparum [1] was over 5000 nM. The inhibition with Plasmodium falciparum [3] and in the experiment on Plasmodium falciparum [4] was 0% in each case.
Consider `Cn1cnc(S(=O)(=O)N(Cc2ccccc2)[C@H]2CC[C@@H](N(Cc3cncn3C)c3ccc(C#N)cc3)C2)c1` (racemic), for which the EC50 in the experiment with Plasmodium falciparum [1] stood at 700 nM. The inhibition with Plasmodium falciparum [3] stood at 40%; in the experiment on Plasmodium falciparum [4] it was 4%.
With `Cn1cnc(S(=O)(=O)N(Cc2ccsc2)[C@H]2CC[C@@H](N(Cc3cncn3C)c3ccc(C#N)cc3)C2)c1` (racemic), the EC50 in the experiment with Plasmodium falciparum [1] was 2400 nM; with Plasmodium falciparum [2], 2500 nM. The molecule further came in with an inhibition in the experiment on Plasmodium falciparum [3] of 15%.
Regarding `Cn1cnc(S(=O)(=O)N(Cc2ccsc2)[C@@H]2CCC[C@@H]2N(Cc2cncn2C)c2ccc(C#N)cc2)c1` (racemic), the EC50 in the experiment on Plasmodium falciparum [1] was over 5000 nM; in the experiment with Plasmodium falciparum [2], 4200 nM. For the same molecule, the inhibition amounted to 9% in the experiment with Plasmodium falciparum [3] and 0% in the experiment with Plasmodium falciparum [4].
For the molecule `Cn1cnc(S(=O)(=O)N(CC2CCN(C(=O)OC(C)(C)C)CC2)[C@@H]2CC[C@@H](N(Cc3cncn3C)c3ccc(C#N)cc3)C2)c1` (racemic), in the experiment with Plasmodium falciparum [1], the EC50 turned out to be 310 nM. Further, the inhibition in the experiment on Plasmodium falciparum [3] was found to be 97%; in the experiment with Plasmodium falciparum [4], 86%. The molecule also displayed an IC50 in experiment [7] of 3.1 nM.
Turning to `Cn1cnc(S(=O)(=O)N(CC2CCN(C(=O)OC(C)(C)C)CC2)[C@H]2CC[C@H](N(Cc3cncn3C)c3ccc(C#N)cc3)CC2)c1`, the EC50 with Plasmodium falciparum [2] was 1200 nM. This molecule also displayed an inhibition in the experiment with Plasmodium falciparum [3] of 0%.
As for `Cn1cnc(S(=O)(=O)N(CC2CCN(C(=O)OC(C)(C)C)CC2)[C@H]2CC[C@@H](N(Cc3cncn3C)c3ccc(C#N)cc3)C2)c1` (racemic), the EC50 with Plasmodium falciparum [1] was found to be 300 nM; in the experiment on Plasmodium falciparum [2], 125 nM. For the same molecule, the inhibition in the experiment on Plasmodium falciparum [3] stood at 83%; in the experiment with Plasmodium falciparum [4], 33%.
Molecule `Cn1cnc(S(=O)(=O)N(Cc2ccccc2)[C@H]2CC[C@H](N(Cc3cncn3C)c3ccc(C#N)cc3)CC2)c1` registered an inhibition in the experiment with Plasmodium falciparum [3] of 73%.
On to `Cn1cnc(S(=O)(=O)N(CC2CCN(c3ncccn3)CC2)CC(C)(C)N(Cc2cncn2C)c2ccc(C#N)cc2)c1`, for which the inhibition in the experiment with Plasmodium falciparum [3] was found to be 100%; in the experiment on Plasmodium falciparum [4], 93%.
With `Cn1cnc(S(=O)(=O)N(CCCN(Cc2cncn2C)c2ccc(C#N)cc2)CC2CCN(C(=O)OC(C)(C)C)CC2)c1`, the inhibition with Plasmodium falciparum [3] was determined as 94%; with Plasmodium falciparum [4], 73%. The half-maximal inhibitory concentration (IC50) in experiment [7] is 1 nM.
For `Cc1ccccc1CN(CCN(Cc1cncn1C)c1ccc(C#N)cc1)S(=O)(=O)c1cn(C)cn1`, the inhibition amounted to 99% with Plasmodium falciparum [3] and 95% in the experiment with Plasmodium falciparum [4].
The like results for `Cn1cnc(S(=O)(=O)N(CCN(Cc2cncn2C)c2ccc(C#N)cc2)Cc2ccccc2)c1` were, in that order, 98% and 86%.
The like results for `Cn1cnc(S(=O)(=O)N(Cc2ccccc2)CC(C)(C)N(Cc2cncn2C)c2ccc(C#N)cc2)c1` were, in that order, 100% and 88%.
With `Cn1cnc(S(=O)(=O)N(Cc2ccsc2)[C@@H]2CC[C@@H](N(Cc3cncn3C)c3ccc(C#N)cc3)C2)c1` (racemic), the EC50 in the experiment with Plasmodium falciparum [1] stood at 1500 nM; with Plasmodium falciparum [2] it was 1200 nM. In the experiment on Plasmodium falciparum [3], this molecule returned an inhibition of 56%.
As for `Cn1cnc(S(=O)(=O)N(CC2CCN(c3ncccn3)CC2)[C@H]2CCC[C@@H]2N(Cc2cncn2C)c2ccc(C#N)cc2)c1` (racemic), the EC50 with Plasmodium falciparum [1] came out at 2600 nM; in the experiment on Plasmodium falciparum [2], 750 nM. The inhibition in the experiment with Plasmodium falciparum [3] was 28%; in the experiment with Plasmodium falciparum [4] it was 12%.
Turning to `Cn1cnc(S(=O)(=O)N(CCN(Cc2cncn2C)c2ccc(C#N)cc2)CC2CCN(c3ncccn3)CC2)c1`, the inhibition with Plasmodium falciparum [3] was determined as 96%; with Plasmodium falciparum [4], 74%.
Regarding `Cc1ccccc1CN([C@H]1CCC[C@@H]1N(Cc1cncn1C)c1ccc(C#N)cc1)S(=O)(=O)c1cn(C)cn1` (racemic), the EC50 is 3000 nM in the experiment on Plasmodium falciparum [1] and 3200 nM with Plasmodium falciparum [2]. In addition, the inhibition in the experiment on Plasmodium falciparum [3] was found to be 35%; with Plasmodium falciparum [4], 12%.
As for `Cn1cnc(S(=O)(=O)N(CC2CCN(c3ncccn3)CC2)[C@@H]2CCC[C@@H]2N(Cc2cncn2C)c2ccc(C#N)cc2)c1` (racemic), the EC50 in the experiment on Plasmodium falciparum [1] came to 3000 nM; with Plasmodium falciparum [2] it was 2500 nM. In addition, the inhibition was determined as 0% in the experiment with Plasmodium falciparum [3] and 10% with Plasmodium falciparum [4].
As for `Cn1cnc(S(=O)(=O)N(CCCN(Cc2cncn2C)c2ccc(C#N)cc2)CC2CCN(c3ncccn3)CC2)c1`, the inhibition in the experiment with Plasmodium falciparum [3] amounted to 93%; in the experiment with Plasmodium falciparum [4], 62%.
`Cn1cnc(S(=O)(=O)N(CCCN(Cc2cncn2C)c2ccc(C#N)cc2)Cc2ccsc2)c1`: the inhibition with Plasmodium falciparum [3] worked out at 73%; in the experiment on Plasmodium falciparum [4], 18%.
For `Cc1ccccc1CN([C@H]1CC[C@@H](N(Cc2cncn2C)c2ccc(C#N)cc2)C1)S(=O)(=O)c1cn(C)cn1` (racemic), the EC50 was found to be 2400 nM in the experiment on Plasmodium falciparum [1] and 2600 nM in the experiment with Plasmodium falciparum [2]. In addition, the inhibition with Plasmodium falciparum [3] was 24%.
On to `Cn1cnc(S(=O)(=O)N(CCCN(Cc2cncn2C)c2ccc(C#N)cc2)Cc2ccccc2)c1`, for which the EC50 with Plasmodium falciparum [2] was 2650 nM. The inhibition is 71% in the experiment with Plasmodium falciparum [3] and 16% with Plasmodium falciparum [4].
For the molecule `Cn1cnc(S(=O)(=O)N(Cc2ccsc2)CC(C)(C)N(Cc2cncn2C)c2ccc(C#N)cc2)c1`, the EC50 with Plasmodium falciparum [1] stood at 2450 nM. For the same molecule, in the experiment with Plasmodium falciparum [3], the inhibition was 70%.
Regarding `Cn1cnc(S(=O)(=O)N(CC2CCN(C(=O)OC(C)(C)C)CC2)[C@H]2CCC[C@@H]2N(Cc2cncn2C)c2ccc(C#N)cc2)c1` (racemic), the EC50 with Plasmodium falciparum [1] is 2650 nM. The Selectivity ratio in experiment [5] is over 100. The inhibition with Plasmodium falciparum [3] stood at 82%; with Plasmodium falciparum [4] it was 41%. The results for the IC50 in experiment [6] and in experiment [7] were over 1000 nM and 10 nM, respectively.
In the case of `Cc1ccccc1CN(CCCN(Cc1cncn1C)c1ccc(C#N)cc1)S(=O)(=O)c1cn(C)cn1`, the inhibition was determined as 76% with Plasmodium falciparum [3] and 24% with Plasmodium falciparum [4].
Turning to `Cn1cnc(S(=O)(=O)N(Cc2ccccc2)[C@H]2CCC[C@@H]2N(Cc2cncn2C)c2ccc(C#N)cc2)c1` (racemic), the EC50 stood at 3100 nM with Plasmodium falciparum [1] and 2350 nM with Plasmodium falciparum [2]. Besides, the inhibition was 42% in the experiment with Plasmodium falciparum [3] and 20% with Plasmodium falciparum [4].
Consider `Cn1cnc(S(=O)(=O)N(CC2CCN(c3ncccn3)CC2)[C@@H]2CC[C@@H](N(Cc3cncn3C)c3ccc(C#N)cc3)C2)c1` (racemic), for which the figures for the EC50 with Plasmodium falciparum [1] and with Plasmodium falciparum [2] were 2600 nM and 1500 nM, respectively. In the experiment on Plasmodium falciparum [3], this molecule returned an inhibition of 38%.
Regarding `Cn1cnc(S(=O)(=O)N(CCN(Cc2cncn2C)c2ccc(C#N)cc2)CC2CCN(C(=O)OC(C)(C)C)CC2)c1`, the Selectivity ratio in experiment [5] was determined as 117. Moreover, the values for the inhibition with Plasmodium falciparum [3] and with Plasmodium falciparum [4] were 96% and 81%, respectively. This molecule displayed an IC50 in experiment [6] of 140 nM.

Broadly, the inhibition is how much of the control response was suppressed. High values mean strong suppression, low ones little suppression. What is called IC50 is the point on the concentration scale where inhibition reaches its midpoint. A low value points to greater potency in that assay.
